Several values for one entry are separate records, joined by “and”; a condition that tells them apart may be missing. Identical values can stand only once.
Assays:
A549 [1] = experiment: Antitumor activity against A549 non small cell carcinoma at dose range of 1.56-6.25 mg/kg on day 14, 21, 28; activity expressed as maximum tolerated dose; type: functional, Homo sapiens
In short: (§1)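 A549 human lung tumour cells were implanted orthotopically, 10⁶ cells through the chest wall into the left pleural space of anaesthetised BALB/C nude mice. Once tumours were established, drug was given iv on days 14, 21 and 28 after tumour cell injection. The endpoint was life span, expressed as T/C (%) = median survival time of treated/control × 100. MTD was the dose causing no toxic death and/or no weight loss >20%.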

[2] = target: DNA topoisomerase II (Homo sapiens) (UniProt P11388+Q02880); experiment: Inhibition of human DNA Topoisomerase II mediated DNA cleavage through the stabilization of transient DAN/topoisomerase II cleavage complex; type: protein assay
In short: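 Supercoiled pBS DNA (0.1 μg) preincubated 15 min at 30 °C with drug at 50 μM in 50 mM Tris-HCl pH 7.5, 1 mM ATP, 120 mM KCl, 10 mM MgCl2, 0.5 mM DTT, 0.1 mM EDTA, BSA. Two units human topo II added, 30 min at 30 °C. SDS/proteinase K digestion 30 min at 55 °C. 1% agarose gel with ethidium bromide; linear DNA percentage read, mean of three independent experiments.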

L1210 [3] = experiment: Inhibitory concentration required to reduce 50 percent L1210 cell growth; type: functional, cell-based; conditions: Mus musculus
In short: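 L1210 cells were grown in RPMI 1640 with 10% fetal calf serum, 2 mM glutamine, antibiotics and 10 mM HEPES (pH 7.4). Cells were exposed to compound for 48 h. MTT was then added for 4 h at 37 °C, and formazan was dissolved in DMSO and read at 540 nm. IC50 is the concentration reducing OD by 50%, from linear regression on the linear part of the curve. Triplicate.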

L1210 [4] = experiment: Percent of L1210 cells in the G2+M phase of the cell cycle at a compound concentration of 0.1 uM; type: functional, Mus musculus
In short: (§2)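 L1210 cells (2.5 × 10⁵ cells/mL) were incubated for 21 h with compound at the stated concentration. Flow cytometry was run on 10⁴ cells per sample, and the percentage of cells in G2+M was recorded.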

P388 [5] = experiment: Evaluated for long-term survivors scored at day 60; 0/6; type: functional, Mus musculus
P388 [6] = experiment: Antitumor activity against P388 leukemia at dose range of 1.56-25 mg/kg on day 1, activity expressed as maximum tolerated dose; type: functional, Mus musculus
P388 [7] = experiment: Median survival time of treated animals/median survival time of control animals; type: functional, Mus musculus
[8] = Median survival time of treated animals/median survival time of control animals; ranges from 126-159; type: functional; in short: as §1
A549 [9] = experiment: Antitumor activity against A549 non small cell carcinoma at dose range of 3.12-12.5 mg/kg on day 14, 21, 28; activity expressed as maximum tolerated dose; type: functional, Homo sapiens; in short: as §1
L1210 [10] = experiment: Percent of L1210 cells in the G2+M phase of the cell cycle at a compound concentration of 0.25 uM; type: functional, Mus musculus; in short: as §2
A549 [11] = experiment: Antitumor activity against A549 non small cell carcinoma at dose range of 6.25-25 mg/kg on day 14, 21, 28; activity expressed as maximum tolerated dose; type: functional, Homo sapiens; in short: as §1
P388 [12] = experiment: Antitumor activity against P388 leukemia at dose range of 12.5-200 mg/kg on day 1, activity expressed as maximum tolerated dose; type: functional, Mus musculus
L1210 [13] = experiment: Percent of L1210 cells in the G2+M phase of the cell cycle at a compound concentration of 0.5 uM; type: functional, Mus musculus; in short: as §2
A-431 = experiment: […] antiproliferative activity against A431 cell line; type: functional; conditions: Homo sapiens
A549 [14] = experiment: Antitumor activity against A549 non small cell carcinoma at dose range of 70-100 mg/kg on day 14, 21, 28; activity expressed as maximum tolerated dose; type: functional, Homo sapiens; in short: as §1
A549 [15] = experiment: […] antiproliferative activity against A549 cell line; type: functional; conditions: Homo sapiens
DU-145 = experiment: […] antiproliferative activity against DU-145 cell line; type: functional; conditions: Homo sapiens
HT-29 = experiment: […] antiproliferative activity against HT-29 cell line; type: functional; conditions: Homo sapiens
L1210 [16] = experiment: Percent of L1210 cells in the G2+M phase of the cell cycle at a compound concentration of 2.5 uM; type: functional, Mus musculus; in short: as §2
IGROV-1 = experiment: […] antiproliferative activity against IGROV1 cell line; type: functional; conditions: Homo sapiens
K562 = experiment: […] antiproliferative activity against K-562 cell line; type: functional; conditions: Homo sapiens
MDA-MB-231 = experiment: […] antiproliferative activity against MDA-MB-231 cell line; type: functional; conditions: Homo sapiens
Mus musculus = organism: Mus musculus; experiment: Compound was evaluated for long-term survivors scored at day 60; 6/42; type: functional
NCI-H69 = experiment: […] antiproliferative activity against NCI-H69 cell line; type: functional; conditions: Homo sapiens
P388 [17] = experiment: […] antiproliferative activity against P388 cell line; type: functional; conditions: Mus musculus
P388 [18] = experiment: Antitumor activity against P388 leukemia at dose range of 6.25-100 mg/kg on day 1, activity expressed as maximum tolerated dose; type: functional, Mus musculus
[19] = Median survival time of treated animals/median survival time of control animals; ranges from 122-131; type: functional; in short: as §1
SK-N-MC = experiment: […] antiproliferative activity against SK-N-MC cell line; type: functional; conditions: Homo sapiens
KB 3-1 = experiment: In vitro antiproliferative activity against KB-3-1 cell line; conditions: Homo sapiens
L1210 [20] = experiment: Percent of L1210 cells in the G2+M phase of the cell cycle at a compound concentration of 50 uM; type: functional, Mus musculus; in short: as §2
A549 [21] = experiment: Antitumor activity against A549 non small cell carcinoma at dose range of 25-100 mg/kg on day 14, 21, 28; activity expressed as maximum tolerated dose; type: functional, Homo sapiens; in short: as §1
L1210 [22] = experiment: Percent of L1210 cells in the G2+M phase of the cell cycle at a compound concentration of 25 uM; type: functional, Mus musculus; in short: as §2
L1210 [23] = experiment: Percent of L1210 cells in the G2+M phase of the cell cycle at a compound concentration of 1 uM; type: functional, Mus musculus; in short: as §2

COc1cc([C@@H]2c3cc4c(cc3[C@@H](NS(=O)(=O)N3CCN(C)CC3)[C@H]3COC(=O)[C@H]23)OCO4)cc(OC)c1O
MTD (A549 [1]): 6.25 | Activity [2]: 45 | IC50 (L1210 [3]): 48 nM | Effect (L1210 [4]): 84% | LTS (P388 [5]): 0 | MTD (P388 [6]): 12.5 | T/C (P388 [7]): 229% | T/C [8]: 159%

CCN(CC)S(=O)(=O)N[C@@H]1c2cc3c(cc2[C@@H](c2cc(OC)c(O)c(OC)c2)[C@H]2C(=O)OC[C@@H]21)OCO3
MTD (A549 [9]): 6.25 | Activity [2]: 24 | Effect (L1210 [10]): 86% | IC50 (L1210 [3]): 83 nM | LTS (P388 [5]): 0 | MTD (P388 [6]): 25 | T/C (P388 [7]): 106% and 120%

COc1cc([C@@H]2c3cc4c(cc3[C@@H](NS(=O)(=O)N(C)C)[C@H]3COC(=O)[C@H]23)OCO4)cc(OC)c1O
MTD (A549 [11]): 6.25 | Activity [2]: 44 | Effect (L1210 [10]): 66% | IC50 (L1210 [3]): 37 nM | LTS (P388 [5]): 0 | MTD (P388 [12]): 100 | T/C (P388 [7]): 192% and 133%

COc1cc([C@@H]2c3cc4c(cc3[C@@H](NS(C)(=O)=O)[C@H]3COC(=O)[C@H]23)OCO4)cc(OC)c1O
Activity [2]: 50 | IC50 (L1210 [3]): 70 nM | Effect (L1210 [13]): 77%

COc1cc([C@@H]2c3cc4c(cc3[C@@H](O[C@@H]3O[C@@H]5CO[C@@H](C)O[C@H]5[C@H](O)[C@H]3O)[C@H]3COC(=O)[C@H]23)OCO4)cc(OC)c1O [ETOPOSIDE]
IC50 (A-431): 591 nM | MTD (A549 [14]): 70 | IC50 (A549 [15]): 664 nM | IC50 (DU-145): 2370 nM | Activity [2]: 50 | IC50 (HT-29): 2370 nM | Effect (L1210 [16]): 80% | IC50 (IGROV-1): 984 nM | IC50 (K562): 522 nM | IC50 (MDA-MB-231): 600 nM | LTS (Mus musculus): 6 | IC50 (NCI-H69): 1190 nM | IC50 (P388 [17]): 29.8 nM | MTD (P388 [18]): 100 | T/C (P388 [7]): 233% | T/C [19]: 131% | IC50 (SK-N-MC): 275 nM | IC50 (KB 3-1): 566 nM

COc1cc([C@@H]2c3cc4c(cc3[C@@H](NS(=O)(=O)CCCN)[C@H]3COC(=O)[C@H]23)OCO4)cc(OC)c1O
Activity [2]: 45 | Effect (L1210 [20]): 75% | IC50 (L1210 [3]): 2500 nM

COc1cc([C@@H]2c3cc4c(cc3[C@@H](NS(=O)(=O)CCCCl)[C@H]3COC(=O)[C@H]23)OCO4)cc(OC)c1O
Activity [2]: 14 | Effect (L1210 [10]): 66% | IC50 (L1210 [3]): 45 nM

COc1cc([C@@H]2c3cc4c(cc3[C@@H](NS(=O)(=O)N3CCOCC3)[C@H]3COC(=O)[C@H]23)OCO4)cc(OC)c1O
MTD (A549 [21]): 50 | Activity [2]: 31 | Effect (L1210 [10]): 76% | IC50 (L1210 [3]): 100 nM | LTS (P388 [5]): 0 | MTD (P388 [12]): 200 | T/C (P388 [7]): 235% and 155%

CCCCN(CCCC)S(=O)(=O)N[C@@H]1c2cc3c(cc2[C@@H](c2cc(OC)c(O)c(OC)c2)[C@H]2C(=O)OC[C@@H]21)OCO3
Activity [2]: 0 | Effect (L1210 [16]): 60% | IC50 (L1210 [3]): 510 nM

CCCCCCCCCCCCCCCCS(=O)(=O)N[C@@H]1c2cc3c(cc2[C@@H](c2cc(OC)c(O)c(OC)c2)[C@H]2C(=O)OC[C@@H]21)OCO3
Activity [2]: 0 | Effect (L1210 [22]): 73% | IC50 (L1210 [3]): 5500 nM

CCCCCCCCS(=O)(=O)N[C@@H]1c2cc3c(cc2[C@@H](c2cc(OC)c(O)c(OC)c2)[C@H]2C(=O)OC[C@@H]21)OCO3
Activity [2]: 35 | Effect (L1210 [23]): 76% | IC50 (L1210 [3]): 250 nM
